Measured values as given in ChEMBL document CHEMBL5303300, “EUbOPEN Chemogenomics Library - Multiplex” (2023).
Where “and” joins values, the source holds several entries; their conditions need not be identical. Equal values may be shown once.

System: Fibroblast
Assay: Multiplex assay against human fibroblast
Type: toxicity, cell-based
Conditions: number of replicates 2
Summary of the method: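 On a CQ1 microscope at 37°C and 5% CO2, live cells were imaged after compound addition. They had been stained at seeding with Hoechst33342, BioTracker Green Microtubule Cytoskeleton Dye, MitoTracker Red and Annexin V Alexa Fluor 680. CellPathfinder machine-learning gating assigned cells to Hoechst high-intensity objects or normal cells, normal cells to healthy, pyknosed or fragmented nuclei, and pyknosed cells to mitotic or apoptotic. Tubulin, mitochondrial-mass and membrane-permeability phenotypes are per cents of healthy-nucleus cells.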

[1] = 12 h, 1 µM, compound concentration 1 uM
[2] = 12 h, 10 µM, compound concentration 10 uM
[3] = 24 h, 1 µM, compound concentration 1 uM
[4] = 24 h, 10 µM, compound concentration 10 uM
[5] = 48 h, 1 µM, compound concentration 1 uM
[6] = 48 h, 10 µM, compound concentration 10 uM

**Q.** For `CN1CCCN(C(=O)c2cccc(-c3ccc(/C=C4/C(=O)Nc5ccc(Cl)cc54)o3)c2)CC1`, which “Population Apoptotic (%)” value [1] is on record?
**A.** Its value is 43% and 41%.

**Q.** And the “Population Fragmented Nuclei (%)” value [1]?
**A.** The value was 4% and 3%.

**Q.** What about the “Population Healthy Nuclei (%)” value [1] of the same compound?
**A.** Its value is 79% and 72%.

**Q.** What about the “Population Hoechst High Intensity Objects (%)” value [1] of the same compound?
**A.** Its value is 0%.

**Q.** What about the “Population Membrane Permeable-Phenotype (%)” value [1] of the same compound?
**A.** The value was 4% and 1%.

**Q.** What about the “Population Mitochondria Different-Phenotype (%)” value [1] of the same compound?
**A.** Its value is 2%.

**Q.** And the “Population Mitotic Cells (%)” value [1]?
**A.** Its value is 56% and 58%.

**Q.** And the “Population Normal (%)” value [1]?
**A.** The value was 100%.

**Q.** And the “Population Pyknosed Nuclei (%)” value [1]?
**A.** The value was 16% and 24%.

**Q.** And the “Population Tubulin-Different-Phenotype (%)” value [1]?
**A.** Its value is 20%.

**Q.** And the “Total Cell Count” value [1]?
**A.** The value was 283 and 162.

**Q.** And the “Population Apoptotic (%)” value [2]?
**A.** The value was 39% and 56%.

**Q.** What about the “Population Fragmented Nuclei (%)” value [2] of the same compound?
**A.** Its value is 3% and 1%.

**Q.** And the “Population Healthy Nuclei (%)” value [2]?
**A.** Its value is 8% and 3%.

**Q.** What about the “Population Hoechst High Intensity Objects (%)” value [2] of the same compound?
**A.** The value was 0%.

**Q.** And the “Population Mitochondria Different-Phenotype (%)” value [2]?
**A.** Its value is 7% and 0%.

**Q.** And the “Population Mitotic Cells (%)” value [2]?
**A.** The value was 60% and 44%.

**Q.** What about the “Population Normal (%)” value [2] of the same compound?
**A.** Its value is 99% and 100%.

**Q.** And the “Population Pyknosed Nuclei (%)” value [2]?
**A.** The value was 88% and 95%.

**Q.** What about the “Population Tubulin-Different-Phenotype (%)” value [2] of the same compound?
**A.** The value was 61% and 100%.

**Q.** And the “Total Cell Count” value [2]?
**A.** The value was 156 and 131.

**Q.** What about the “Population Apoptotic (%)” value [3] of the same compound?
**A.** The value was 48% and 54%.

**Q.** What about the “Population Fragmented Nuclei (%)” value [3] of the same compound?
**A.** The value was 4%.

**Q.** What about the “Population Healthy Nuclei (%)” value [3] of the same compound?
**A.** The value was 83% and 75%.

**Q.** What about the “Population Hoechst High Intensity Objects (%)” value [3] of the same compound?
**A.** The value was 0%.

**Q.** And the “Population Membrane Permeable-Phenotype (%)” value [3]?
**A.** Its value is 5% and 3%.

**Q.** And the “Population Mitochondria Different-Phenotype (%)” value [3]?
**A.** Its value is 3% and 8%.

**Q.** What about the “Population Mitotic Cells (%)” value [3] of the same compound?
**A.** The value was 51% and 45%.

**Q.** What about the “Population Normal (%)” value [3] of the same compound?
**A.** The value was 100%.

**Q.** And the “Population Pyknosed Nuclei (%)” value [3]?
**A.** The value was 12% and 20%.

**Q.** And the “Population Tubulin-Different-Phenotype (%)” value [3]?
**A.** The value was 25%.

**Q.** What about the “Total Cell Count” value [3] of the same compound?
**A.** Its value is 271 and 164.

**Q.** And the “Population Apoptotic (%)” value [4]?
**A.** Its value is 75% and 57%.

**Q.** And the “Population Fragmented Nuclei (%)” value [4]?
**A.** The value was 4% and 7%.

**Q.** What about the “Population Healthy Nuclei (%)” value [4] of the same compound?
**A.** The value was 17% and 13%.

**Q.** What about the “Population Hoechst High Intensity Objects (%)” value [4] of the same compound?
**A.** Its value is 0%.

**Q.** And the “Population Membrane Permeable-Phenotype (%)” value [4]?
**A.** The value was 65% and 52%.

**Q.** What about the “Population Mitochondria Different-Phenotype (%)” value [4] of the same compound?
**A.** The value was 4% and 0%.

**Q.** And the “Population Mitotic Cells (%)” value [4]?
**A.** Its value is 24% and 42%.

**Q.** What about the “Population Normal (%)” value [4] of the same compound?
**A.** Its value is 100%.

**Q.** And the “Population Pyknosed Nuclei (%)” value [4]?
**A.** Its value is 78%.

**Q.** What about the “Population Tubulin-Different-Phenotype (%)” value [4] of the same compound?
**A.** The value was 34% and 30%.

**Q.** And the “Total Cell Count” value [4]?
**A.** Its value is 135 and 165.

**Q.** What about the “Population Apoptotic (%)” value [5] of the same compound?
**A.** The value was 62% and 80%.

**Q.** What about the “Population Fragmented Nuclei (%)” value [5] of the same compound?
**A.** The value was 8% and 7%.

**Q.** And the “Population Healthy Nuclei (%)” value [5]?
**A.** The value was 81% and 78%.

**Q.** What about the “Population Hoechst High Intensity Objects (%)” value [5] of the same compound?
**A.** The value was 0%.

**Q.** What about the “Population Membrane Permeable-Phenotype (%)” value [5] of the same compound?
**A.** Its value is 4% and 8%.

**Q.** And the “Population Mitochondria Different-Phenotype (%)” value [5]?
**A.** The value was 1%.

**Q.** And the “Population Mitotic Cells (%)” value [5]?
**A.** Its value is 37% and 19%.

**Q.** And the “Population Normal (%)” value [5]?
**A.** The value was 100% and 99%.

**Q.** What about the “Population Pyknosed Nuclei (%)” value [5] of the same compound?
**A.** Its value is 10% and 13%.

**Q.** And the “Population Tubulin-Different-Phenotype (%)” value [5]?
**A.** Its value is 20% and 17%.

**Q.** What about the “Total Cell Count” value [5] of the same compound?
**A.** Its value is 269 and 155.

**Q.** What about the “Population Apoptotic (%)” value [6] of the same compound?
**A.** Its value is 88% and 71%.

**Q.** And the “Population Fragmented Nuclei (%)” value [6]?
**A.** Its value is 20% and 37%.

**Q.** What about the “Population Healthy Nuclei (%)” value [6] of the same compound?
**A.** The value was 26% and 18%.

**Q.** What about the “Population Hoechst High Intensity Objects (%)” value [6] of the same compound?
**A.** The value was 0%.

**Q.** And the “Population Membrane Permeable-Phenotype (%)” value [6]?
**A.** Its value is 50% and 30%.

**Q.** What about the “Population Mitochondria Different-Phenotype (%)” value [6] of the same compound?
**A.** The value was 0%.

**Q.** What about the “Population Mitotic Cells (%)” value [6] of the same compound?
**A.** Its value is 11% and 28%.

**Q.** And the “Population Normal (%)” value [6]?
**A.** The value was 100%.

**Q.** What about the “Population Pyknosed Nuclei (%)” value [6] of the same compound?
**A.** The value was 52% and 43%.

**Q.** And the “Population Tubulin-Different-Phenotype (%)” value [6]?
**A.** The value was 46% and 27%.

**Q.** What about the “Total Cell Count” value [6] of the same compound?
**A.** Its value is 120 and 174.
